In ChEMBL document CHEMBL1250429, “Studies on the anti-hepatitis C virus activity of newly synthesized tropolone derivatives: identification of NS3 helicase inhibitors that specifically inhibit subgenomic HCV replication” (Bioorg Med Chem, 2010):

Legend:
[1] = Inhibition of HCV NS3 helicase; set-up: species or system Hepacivirus hominis
Procedure, shortened: (§1)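 Fluorescence unwinding assay with purified NS3 helicase domains. Genotype 1a was expressed in baculovirus-infected insect cells; genotypes 1b and 3a were cloned from patient blood by RT-PCR, purity 95% by SDS–PAGE. Reactions used 10 nM dsDNA substrate, 20 nM enzyme and 125 nM capture strand. Inhibitor (1–300 μM) was preincubated with enzyme and substrate 15 min at room temperature without ATP. Reactions were started with 1.5 mM ATP and run 60 min at 30 °C, read every 2 min. Activity = initial velocity; inhibition relative to no-inhibitor control. Mean of at least three experiments ± SD.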

Hepatitis C virus [2] = experiment: Antiviral activity against HCV Con 1 by subgenomic replicon assay; assay type: functional, organism-based, Hepacivirus hominis; settings: Con1
Procedure, shortened: (§2)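 Huh-7 cells carrying a stably replicating subgenomic HCV replicon were grown with compound at 1 μM to 1 mM, final solvent 1%; solvent-only cells served as control. Remaining replication read as luminescence. EC50 = concentration reducing luminescence by 50%; SI = CC50/EC50. Mean of at least three independent experiments ± SD.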

[3] = Cytotoxicity against human HuH7 cells; assay type: cell-based, Huh-7
Procedure, shortened: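 Replicon-bearing Huh-7 cells were grown with compound at 1 μM to 1 mM at a constant final 1% solvent. CC50 = concentration inhibiting cell growth by 50%. Mean of at least three independent experiments ± SD.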

[4] = Selectivity index, ratio of CC50 for human HuH7 cells to EC50 for; set-up: species or system Huh-7; procedure, shortened: as §2
Hepatitis C virus [5] = experiment: Inhibition of HCV genotype 1B NS3 helicase; set-up: species or system Hepatitis C virus subtype 1b; procedure, shortened: as §1
[6] = Inhibition of HCV genotype 1a NS3 helicase; set-up: species or system Hepatitis C virus subtype 1a; procedure, shortened: as §1
[7] = Inhibition of HCV genotype 3a NS3 helicase; set-up: species or system Hepatitis C virus subtype 3a; procedure, shortened: as §1

SMILES | IC50 [1] [µM] | EC50 (Hepatitis C virus [2]) [µM] | CC50 [3] [µM] | Ratio CC50/EC50 [4] | IC50 (Hepatitis C virus [5]) [µM] | IC50 [6] [µM] | IC50 [7] [µM]
CC1CCN(Cc2cc(CN3CCC(C)CC3)c(O)c(=O)c(CN3CCC(C)CC3)c2)CC1 | 10.5 | 32 | 556 | 17.4 |  |  | 
O=c1c(CN2CCC(O)CC2)cc(CN2CCC(O)CC2)cc(CN2CCC(O)CC2)c1O | 22.7 | > 250 | > 250 |  |  |  | 
O=c1ccccc(Br)c1O | > 150 | 121 | 85.2 | 0.7 |  |  | 
O=c1c(Br)cc(CN2CCOCC2)cc(Br)c1O | 17.6 | 176 | 227 | 1.3 |  |  | 
O=c1c(CN2CCCC2)cc(CN2CCCC2)cc(CN2CCCC2)c1O | 184 | > 500 | > 500 |  |  |  | 
CC1CCCN(Cc2cc(CN3CCCC(C)C3)c(O)c(=O)c(CN3CCCC(C)C3)c2)C1 (centres undefined) | 17.8 | 35.6 | 348 | 9.8 |  |  | 
NC(=O)c1ncn([C@@H]2O[C@H](CO)[C@@H](O)[C@H]2O)n1 [RIBAVIRIN] |  | 120 | 178 | 1.5 |  |  | 
O=c1c(Cl)cccc(Cl)c1O | > 150 | 334 | 254 | 0.8 |  |  | 
O=c1c(CN2CCC(N3CCCC3)CC2)cc(CN2CCC(N3CCCC3)CC2)cc(CN2CCC(N3CCCC3)CC2)c1O | 7 | > 200 | > 200 |  |  |  | 
CN1CCN(Cc2cc(CN3CCN(C)CC3)c(O)c(=O)c(CN3CCN(C)CC3)c2)CC1 | 3.4 | 46.9 | > 1000 | >21.3 | 3.5 | 3.4 | 4.5
O=c1c(Br)cccc(Br)c1O | > 150 | 89.8 | 92.7 | 1 |  |  | 
[N-]=[N+]=N[C@]1(CO)O[C@@H](n2ccc(N)nc2=O)[C@H](O)[C@@H]1O [4'-AZIDOCYTIDINE] |  | 10.5 | > 100 |  |  |  | 
O=c1c(CN2CCCCC2)cc(CN2CCCCC2)cc(CN2CCCCC2)c1O | 26.5 | 137 | > 500 | >3.6 |  |  | 
